Assay [1] deals with Helicobacter pylori. The assay is described as follows: Antimicrobial activity against Helicobacter pylori isolates after 36 hrs under […] condition by microdilution method. Format: functional. A general note: Broth dilution looks for growth in wells or tubes with falling amounts of substance.
The subject of a further assay is Pseudomonas aeruginosa. In words: Antimicrobial activity against Pseudomonas aeruginosa ATCC 27853 after 36 hrs under aerobic condition by microdilution method. Format: functional, organism-based. The method in brief: (§1)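 Bacteria grown overnight at 37 °C in tryptone soya broth (~10^9 cells/mL), then diluted in sterile saline to about 1.0 × 10^5 per well. Broth serial microdilution with compounds predissolved in DMSO, at final […]; DMSO ≤1%. Incubated 36 h at 37 °C. MIC = lowest concentration with no visible growth under binocular microscope. Inocula checked on TSA. Controls: DMSO, streptomycin.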

The next assay concerns Proteus mirabilis. In words: Antimicrobial activity against Proteus mirabilis isolates after 36 hrs under aerobic condition by microdilution method. It is filed as functional. The method in brief:
as §1

The subject of the next assay is Escherichia coli. The assay is described as follows: Antimicrobial activity against Escherichia coli ATCC 35218 after 36 hrs under aerobic condition by microdilution method. Format: functional. Conditions: ATCC 35218, 36 h. In a few lines:
as §1

The subject of assay [2] is Helicobacter pylori. The assay is described as follows: Antimicrobial activity against Helicobacter pylori isolates after 3 days under microaerobic condition by microdilution method.
The subject of another assay is Staphylococcus aureus. In words: Antimicrobial activity against Staphylococcus aureus ATCC 6538 after 36 hrs under aerobic condition by microdilution method. It is filed as functional. Conditions: ATCC 6538, 36 h. The method in brief:
as §1

In another assay the test system is Bacillus cereus. In words: Antimicrobial activity against Bacillus cereus isolate after 36 hrs under aerobic condition by microdilution method. Format: functional. The method in brief:
as §1

The next assay relates to Micrococcus flavus. The assay is described as follows: Antimicrobial activity against Micrococcus flavus ATCC 10240 after 36 hrs under aerobic condition by microdilution method. Format: functional. Conditions: ATCC 10240, 36 h. The method in brief: as §1

In brackets after ≈: the same amount, converted by molar mass. Activity calls are given as the source filed them.

On to `COc1cc(-c2oc3cc(O)cc(O)c3c(=O)c2O)ccc1O`, for which the outcome with Helicobacter pylori [1], in the assay with Pseudomonas aeruginosa and in the assay with Proteus mirabilis was inactive.

With `COc1c(-c2ccc(O)c(O)c2)oc2cc(O)cc(O)c2c1=O` [3-O-METHYLQUERCETIN], the results for the MIC in the assay on Escherichia coli and in the assay with Helicobacter pylori [2] were 50 µg/mL (≈ 158 µM) and 12.5 µg/mL (≈ 39.5 µM), respectively. The result in the assay on Pseudomonas aeruginosa and with Proteus mirabilis was inactive.

Turning to `O=c1c(O[C@@H]2O[C@H](CO)[C@@H](O)[C@H](O)[C@H]2O)c(-c2ccc(O)c(O)c2)oc2cc(O)cc(O)c12` [ISOQUERCETIN], the outcome in the assay with Pseudomonas aeruginosa and in the assay with Proteus mirabilis was inactive. For the same compound, in the assay on Helicobacter pylori [2], the MIC (in general, the smallest concentration in the dilution series that meets the test's criterion for growth inhibition) is 25 µg/mL (≈ 53.8 µM).

For the compound `COc1ccc(-c2oc3cc(O)c(OC)c(O)c3c(=O)c2OC)cc1O`, the outcome in the assay with Pseudomonas aeruginosa and with Proteus mirabilis was inactive.

Regarding `O=C(/C=C/c1ccc(O)c(O)c1)O[C@@H]1C[C@](O)(C(=O)O)C[C@@H](O)[C@H]1O` [CHLOROGENIC ACID], the outcome in the assay on Pseudomonas aeruginosa and with Proteus mirabilis was inactive. This compound also displayed an MIC with Helicobacter pylori [2] of 6.25 µg/mL (≈ 17.6 µM).

Regarding `C=C1C(=O)O[C@H]2C[C@@]3(C)[C@H](O)CC=C(C)[C@@H]3[C@@H](O)[C@H]12`, the MIC was found to be 50 µg/mL (≈ 189 µM) against Staphylococcus aureus, 12.5 µg/mL (≈ 47.3 µM) with Helicobacter pylori [2] and 25 µg/mL (≈ 94.6 µM) in the assay on Bacillus cereus. Besides, the outcome in the assay on Pseudomonas aeruginosa and in the assay with Proteus mirabilis was inactive.

In the case of `O=C1c2c(O)cc(O)cc2O[C@H](c2ccc(O)c(O)c2)[C@H]1O` [(+)-TAXIFOLIN], the result with Pseudomonas aeruginosa and with Proteus mirabilis was inactive. For the same compound, the minimum inhibitory concentration (MIC) with Helicobacter pylori [2] came out at 25 µg/mL (≈ 82.2 µM).

As to `O=c1cc(-c2ccc(O)cc2)oc2cc(O)cc(O)c12`, the outcome with Pseudomonas aeruginosa, in the assay on Proteus mirabilis and in the assay with Helicobacter pylori [2] was inactive.

`C=C1C(=O)O[C@H]2CC(=C)[C@@H](O)CC/C(C)=C/[C@@H](O)[C@H]12` [TATRIDIN B]: the MIC in the assay on Escherichia coli, with Micrococcus flavus, against Staphylococcus aureus, against Helicobacter pylori [2] and in the assay on Bacillus cereus was 50 µg/mL (≈ 189 µM) each time. Further, the result in the assay with Pseudomonas aeruginosa and with Proteus mirabilis was inactive.

As for `C=C1C(=O)O[C@H]2C[C@@]3(C)[C@H](C(C)=CC[C@@H]3O)[C@@H](O)[C@H]12` [ALTISSIN], the figures for the MIC against Staphylococcus aureus, in the assay on Helicobacter pylori [2] and in the assay on Bacillus cereus were 50 µg/mL (≈ 189 µM), 50 µg/mL (≈ 189 µM) and 12.5 µg/mL (≈ 47.3 µM), respectively. Besides, the outcome in the assay with Pseudomonas aeruginosa and with Proteus mirabilis was inactive.

On to `O=c1c(O)c(-c2ccc(O)c(O)c2)oc2cc(O)cc(O)c12` [QUERCETIN], for which the outcome in the assay on Pseudomonas aeruginosa and with Proteus mirabilis was inactive. The MIC in the assay on Helicobacter pylori [2] and against Bacillus cereus was 50 µg/mL (≈ 165 µM) in each case.

For the compound `COc1ccc(-c2oc3cc(O)cc(O)c3c(=O)c2O)cc1` [KAEMPFERIDE], the MIC in the assay with Micrococcus flavus amounted to 50 µg/mL (≈ 167 µM); with Helicobacter pylori [2] it was 6.25 µg/mL (≈ 20.8 µM); in the assay on Bacillus cereus, 25 µg/mL (≈ 83.3 µM). Besides, the outcome in the assay with Pseudomonas aeruginosa and in the assay with Proteus mirabilis was inactive.

With `COc1cc(O)c2c(=O)c(O)c(-c3ccc(O)c(O)c3)oc2c1` [RHAMNETIN], the outcome in the assay on Pseudomonas aeruginosa and with Proteus mirabilis was inactive. Moreover, the minimal inhibitory concentration (MIC) in the assay with Helicobacter pylori [2] was 50 µg/mL (≈ 158 µM).

With `O=C1C[C@@H](c2ccc(O)c(O)c2)Oc2cc(O)cc(O)c21` [ERIODICTYOL], the result in the assay on Pseudomonas aeruginosa and in the assay on Proteus mirabilis was inactive. In the assay on Helicobacter pylori [2], this compound yielded an MIC of 50 µg/mL (≈ 173 µM).

Turning to `CN[C@@H]1[C@H](O[C@H]2[C@H](O[C@H]3[C@H](O)[C@@H](O)[C@H](N=C(N)N)[C@@H](O)[C@@H]3N=C(N)N)O[C@@H](C)[C@]2(O)C=O)O[C@@H](CO)[C@H](O)[C@H]1O` [STREPTOMYCIN], the minimum inhibitory concentration (MIC) is 200 µg/mL (≈ 344 µM) against Escherichia coli; 100 µg/mL (≈ 172 µM) in the assay on Micrococcus flavus; 100 µg/mL (≈ 172 µM) in the assay on Staphylococcus aureus; 400 µg/mL (≈ 688 µM) against Proteus mirabilis; 100 µg/mL (≈ 172 µM) against Bacillus cereus.

For the compound `C=C1C(=O)O[C@H]2C[C@@]3(C)[C@H](O)CCC(=C)[C@@H]3[C@@H](O)[C@H]12`, the minimal inhibitory concentration (MIC) against Escherichia coli, in the assay with Micrococcus flavus, in the assay with Staphylococcus aureus, with Helicobacter pylori [2] and against Bacillus cereus was 50 µg/mL (≈ 189 µM) throughout. The result with Pseudomonas aeruginosa and in the assay with Proteus mirabilis was inactive.

Turning to `C=C1C(=O)O[C@H]2/C=C(\C)[C@@H](O)CC/C(C)=C/[C@@H](O)[C@H]12` [TATRIDIN A], the minimal inhibitory concentration (MIC) turned out to be 50 µg/mL (≈ 189 µM) in the assay on Staphylococcus aureus, 12.5 µg/mL (≈ 47.3 µM) against Helicobacter pylori [2] and 50 µg/mL (≈ 189 µM) in the assay with Bacillus cereus. Besides, the outcome with Pseudomonas aeruginosa and in the assay on Proteus mirabilis was inactive.

The values are drawn from ChEMBL document CHEMBL1146521, “Sesquiterpene lactones from Anthemis altissima and their anti-Helicobacter pylori activity” (2003).
